Measured values published in ChEMBL document CHEMBL1123369, “Synthesis and structure-activity relationships of new arylfluoronaphthyridine antibacterial agents” (1986).
Values after ≈ are worked out from the molar mass of the structure shown.

Key:
Type in all cases: functional
Escherichia coli = assay: In vitro antibacterial activity against Escherichia coli Juhl
How it was run: (§1)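 Twofold agar dilution in brain-heart infusion agar, test range 200 to 0.005 µg/mL, made from a 2000 µg/mL stock. Organisms grown overnight in BHI broth at 36 °C. About 10⁴ organisms inoculated per plate, then incubated 18 h at 36 °C. MIC taken as the lowest concentration giving no visible growth.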

Enterococcus faecium = assay: In vitro antibacterial activity against Streptococcus faecium ATCC 8043; how it was run: as §1
Pseudomonas aeruginosa [1] = assay: In vitro antibacterial activity against Pseudomonas aeruginosa 5007; how it was run: as §1
Acinetobacter sp. = assay: In vitro antibacterial activity against Acinetobacter species CMX669; how it was run: as §1
Klebsiella pneumoniae = assay: In vitro antibacterial activity against Klebsiella pneumoniae 8045; how it was run: as §1
Pseudomonas aeruginosa [2] = assay: In vitro antibacterial activity against Pseudomonas aeruginosa K799/WT; how it was run: as §1
Klebsiella aerogenes = assay: In vitro antibacterial activity against Enterobacter aerogenes ATCC 13048; how it was run: as §1
Staphylococcus aureus [3] = assay: In vitro antibacterial activity against Staphylococcus aureus CMX 686B; how it was run: as §1
[4] = system: Staphylococcus epidermidis; assay: In vitro antibacterial activity against Staphylococcus epidermidis 3519; how it was run: as §1
Streptococcus pyogenes = assay: In vitro antibacterial activity against Streptococcus pyogenes 930; how it was run: as §1
Staphylococcus aureus [5] = assay: In vitro antibacterial activity against Staphylococcus aureus ATCC 6538P; how it was run: as §1
Mus musculus [6] = assay: In vivo dose(po) inhibiting systemic infections caused by Escherichia coli Juhl in mice.
How it was run: (§2)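 CF-1 female mice, about 20 g. Infected ip with 0.5 mL of an 18-h BHI culture diluted in 5% hog gastric mucin to 100× LD₅₀. LD₅₀ set by 10-fold dilutions (Reed–Muench, day 6). Compound given in water or dilute NaOH, sc or po, total dose split at 1 and 5 h post-infection. At least 3 dose levels, 10 mice each. Deaths followed 6 days. ED₅₀ from day-6 cumulative mortality by trimmed Logit, with 95% confidence limits.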

Mus musculus [7] = assay: In vivo dose(sc) inhibiting systemic infections caused by Staphylococcus aureus NCTC 10649 in mice.; how it was run: as §2
Mus musculus [8] = assay: In vivo dose(po) inhibiting systemic infections caused by Pseudomonas aeruginosa 5007 in mice.; how it was run: as §2
Mus musculus [9] = assay: In vivo dose(sc) inhibiting systemic infections caused by Escherichia coli Juhl in mice.; how it was run: as §2
Mus musculus [10] = assay: In vivo antibacterial activity against systemic infection caused by Staphylococcus aureus NCTC 10649 in mice.; how it was run: as §2
Mus musculus [11] = assay: In vivo dose(sc) inhibiting systemic infections caused by Pseudomonas aeruginosa 5007 in mice.; how it was run: as §2
Mus musculus [12] = assay: In vivo antibacterial activity against systemic infection caused by Escherichia coli Juhl in mice.; how it was run: as §2
Mus musculus [13] = assay: In vivo antibacterial activity against systemic infection caused by Pseudomonas aeruginosa 5007 in mice.; how it was run: as §2
Mus musculus [14] = assay: In vivo dose(po) inhibiting systemic infections caused by Staphylococcus aureus NCTC 10649 in mice.; how it was run: as §2
Mus musculus [15] = assay: In vivo dose(po) inhibiting systemic infections caused by Staphylococcus aureus NCTC 10649 in mice; how it was run: as §2
Mus musculus [16] = assay: In vivo antibacterial activity against systemic infection caused by Escherichia coli Juhl in mice; how it was run: as §2
Mus musculus [17] = assay: In vivo dose(sc) inhibiting systemic infections caused by Escherichia coli Juhl in mice
How it was run: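 Female CF-1 mice (~20 g) infected ip with 0.5 mL of 18-h BHI culture of E. coli Juhl diluted in 5% (w/v) hog gastric mucin to 100 times LD50 (LD50 from 10-fold dilutions, day-6 mortality, Reed-Muench). Compound dissolved in water (HCl salt) or dilute NaOH then water, given sc split equally at 1 and 5 h post-infection. 10 mice per dose, ≥3 doses. Deaths recorded 6 days; ED50 from day-6 cumulative mortality by trimmed Logit.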

Mus musculus [18] = assay: In vivo antibacterial activity against systemic infection caused by Staphylococcus aureus NCTC 10649 in mice
Mus musculus [19] = assay: In vivo dose(po) inhibiting systemic infections caused by Escherichia coli Juhl in mice; how it was run: as §2
Mus musculus [20] = assay: In vivo dose(sc) inhibiting systemic infections caused by Staphylococcus aureus NCTC 10649 in mice; how it was run: as §2
Mus musculus [21] = assay: In vivo dose(po) inhibiting systemic infections caused by Pseudomonas aeruginosa 5007 in mice; how it was run: as §2
Mus musculus [22] = assay: In vivo dose(sc) inhibiting systemic infections caused by Pseudomonas aeruginosa 5007 in mice; how it was run: as §2
Mus musculus [23] = assay: In vivo antibacterial activity against systemic infection caused by Pseudomonas aeruginosa 5007 in mice
Mus musculus [24] = assay: In vivo antibacterial activity against systemic infection caused by Escherichia coli juhl in mice.; how it was run: as §2

SMILES | MIC (Escherichia coli) | MIC (Enterococcus faecium) | MIC (Pseudomonas aeruginosa [1]) | MIC (Acinetobacter sp.) | MIC (Klebsiella pneumoniae) | MIC (Pseudomonas aeruginosa [2]) | MIC (Klebsiella aerogenes) | MIC (Staphylococcus aureus [3]) | MIC [4] | MIC (Streptococcus pyogenes) | MIC (Staphylococcus aureus [5]) | further results
CCn1cc(C(=O)O)c(=O)c2cc(F)c(N3CCNCC3)cc21 [NORFLOXACIN] | 0.1 µg/mL (≈ 0.313 µM) | 0.78 µg/mL (≈ 2.44 µM) | 0.39 µg/mL (≈ 1.22 µM) | 6.2 µg/mL (≈ 19.4 µM) | 0.1 µg/mL (≈ 0.313 µM) | 0.39 µg/mL (≈ 1.22 µM) | 0.2 µg/mL (≈ 0.626 µM) | 0.78 µg/mL (≈ 2.44 µM) | 1.56 µg/mL (≈ 4.89 µM) | 3.1 µg/mL (≈ 9.71 µM) | 0.78 µg/mL (≈ 2.44 µM) | –
Cl.O=C(O)c1cn(-c2ccc(F)cc2)c2cc(N3CCNCC3)c(F)cc2c1=O [SARAFLOXACIN HYDROCHLORIDE] | 0.05 µg/mL | 1.56 µg/mL | 0.39 µg/mL | 0.2 µg/mL | 0.02 µg/mL | 0.39 µg/mL | 0.2 µg/mL | 0.2 µg/mL | 0.39 µg/mL | 0.78 µg/mL | 0.2 µg/mL | ED50 (Mus musculus [6]): 4.3 mg/kg; ED50 (Mus musculus [7]): 1.6 mg/kg; ED50 (Mus musculus [8]): 21.4 mg/kg; ED50 (Mus musculus [9]): 0.6 mg/kg; MIC (Mus musculus [10]): 0.12 µg/mL; ED50 (Mus musculus [11]): 1.6 mg/kg; MIC (Mus musculus [12]): 0.05 µg/mL; MIC (Mus musculus [13]): 0.39 µg/mL; ED50 (Mus musculus [14]): 6.5 mg/kg
O=C(O)c1cn(-c2ccccc2)c2nc(N3CCNCC3)c(F)cc2c1=O | 0.2 µg/mL (≈ 0.543 µM) | 50 µg/mL (≈ 136 µM) | 1.56 µg/mL (≈ 4.23 µM) | 1.56 µg/mL (≈ 4.23 µM) | 0.1 µg/mL (≈ 0.271 µM) | 1.56 µg/mL (≈ 4.23 µM) | 0.39 µg/mL (≈ 1.06 µM) | 1.56 µg/mL (≈ 4.23 µM) | 1.56 µg/mL (≈ 4.23 µM) | 6.2 µg/mL (≈ 16.8 µM) | 1.56 µg/mL (≈ 4.23 µM) | –
O=C(O)c1cn(C2CC2)c2cc(N3CCNCC3)c(F)cc2c1=O [CIPROFLOXACIN] | – | 0.2 µg/mL (≈ 0.604 µM) | 0.1 µg/mL (≈ 0.302 µM) | 1.56 µg/mL (≈ 4.71 µM) | 0.02 µg/mL (≈ 0.0604 µM) | 0.1 µg/mL (≈ 0.302 µM) | 0.05 µg/mL (≈ 0.151 µM) | 0.39 µg/mL (≈ 1.18 µM) | 0.39 µg/mL (≈ 1.18 µM) | 0.39 µg/mL (≈ 1.18 µM) | 0.2 µg/mL (≈ 0.604 µM) | ED50 (Mus musculus [15]): 15.5 mg/kg; MIC (Mus musculus [16]): 0.02 µg/mL (≈ 0.0604 µM); ED50 (Mus musculus [17]): 0.2 mg/kg; MIC (Mus musculus [18]): 0.25 µg/mL (≈ 0.754 µM); ED50 (Mus musculus [19]): 1.9 mg/kg; ED50 (Mus musculus [20]): 1.6 mg/kg; ED50 (Mus musculus [21]): 13.3 mg/kg; ED50 (Mus musculus [22]): 2.1 mg/kg; MIC (Mus musculus [23]): 0.1 µg/mL (≈ 0.302 µM)
CN1CCN(c2nc3c(cc2F)c(=O)c(C(=O)O)cn3-c2ccc(F)cc2F)CC1 | 0.39 µg/mL (≈ 0.932 µM) | 1.56 µg/mL (≈ 3.73 µM) | 3.1 µg/mL (≈ 7.41 µM) | 0.39 µg/mL (≈ 0.932 µM) | 0.39 µg/mL (≈ 0.932 µM) | 3.1 µg/mL (≈ 7.41 µM) | 0.39 µg/mL (≈ 0.932 µM) | 0.2 µg/mL (≈ 0.478 µM) | 0.39 µg/mL (≈ 0.932 µM) | 1.56 µg/mL (≈ 3.73 µM) | 0.2 µg/mL (≈ 0.478 µM) | –
O=C(O)c1cn(-c2ccc(F)cc2)c2nc(N3CCC(O)C3)c(F)cc2c1=O (stereo not drawn) | 0.39 µg/mL (≈ 1.01 µM) | 1.56 µg/mL (≈ 4.03 µM) | 3.1 µg/mL (≈ 8 µM) | 0.39 µg/mL (≈ 1.01 µM) | 0.1 µg/mL (≈ 0.258 µM) | 3.1 µg/mL (≈ 8 µM) | 0.39 µg/mL (≈ 1.01 µM) | 0.05 µg/mL (≈ 0.129 µM) | 0.2 µg/mL (≈ 0.516 µM) | 0.78 µg/mL (≈ 2.01 µM) | 0.05 µg/mL (≈ 0.129 µM) | –
NC1CCN(c2nc3c(cc2F)c(=O)c(C(=O)O)cn3-c2ccc(F)cc2F)C1 (stereo not drawn) [TOSUFLOXACIN] | 0.02 µg/mL (≈ 0.0495 µM) | 0.2 µg/mL (≈ 0.495 µM) | 0.2 µg/mL (≈ 0.495 µM) | 0.1 µg/mL (≈ 0.247 µM) | 0.02 µg/mL (≈ 0.0495 µM) | 0.39 µg/mL (≈ 0.965 µM) | 0.1 µg/mL (≈ 0.247 µM) | 0.05 µg/mL (≈ 0.124 µM) | 0.1 µg/mL (≈ 0.247 µM) | 0.2 µg/mL (≈ 0.495 µM) | 0.05 µg/mL (≈ 0.124 µM) | ED50 (Mus musculus [6]): 1.3 mg/kg; ED50 (Mus musculus [7]): 0.2 mg/kg; ED50 (Mus musculus [8]): 4.9 mg/kg; ED50 (Mus musculus [9]): 0.2 mg/kg; MIC (Mus musculus [10]): 0.03 µg/mL (≈ 0.0742 µM); ED50 (Mus musculus [11]): 3.6 mg/kg; MIC (Mus musculus [13]): 0.2 µg/mL (≈ 0.495 µM); MIC (Mus musculus [24]): 0.02 µg/mL (≈ 0.0495 µM); ED50 (Mus musculus [14]): 1.4 mg/kg
